High-throughput results (PubChem)
The list is not random: actives were taken first. Their share in the collection is about 3.3%.
FGF22 binding = shifts melting point of recombinant human FGF22; Q9HCT0; AID 651658; 340,000 compounds, 1.5% hits; activity (Tm shift, normalised), % at 9.99 µM; recombinant FGF22 thermal shift, SYPRO orange fluorescence; percent of sucrose octasulfate shift, DMSO zero;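 active means mean Tm shift, scaled 0 neutral to 100 positive control, at about 1.3% or above, every replicate too, limit read from the data; inconclusive means no clear call, values can overlap the other calls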
PglD DTNB = PglD (C. jejuni) enzyme inhibition | purified PglD enzyme, DTNB colorimetric CoA detection | AID 602405 | inhibition, % at 12.5 µM | 360,000 compounds, 0.098% hits; in the data active means inhibition above about 16%, passing the limit was not always enough; inconclusive means no clear call, values can overlap the other calls
DENV2 CPE = inhibitors of DENV2 cytopathic effect | 350,000 compounds, 1.7% hits | DENV2-infected cells, cytopathic effect rescue, plate reader | AID 651640 | CPE inhibition, % at 9.99 µM; in the data active means CPE inhibition above about 20%, passing the limit was not always enough; inconclusive means no clear call, values can overlap the other calls; tested in BHK-21 cells
E-selectin induc = E-selectin induction on HUVECs; 260,000 compounds, 0.37% hits; activation, % at 7.58 µM; HUVEC E-selectin immunofluorescence imaging; normalized: neutral wells 0, TNF-alpha wells 100; AID 686992;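 active means mean E-selectin-positive cell signal at least 10% of the positive control, reached in at least 60% of replicates, without over 20% cell loss; inconclusive means no rule given, readout overlaps actives, possibly toxicity-flagged; inactive means the rest, including those meeting only one limit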
Target sequence (P16581 whole entry, looked up): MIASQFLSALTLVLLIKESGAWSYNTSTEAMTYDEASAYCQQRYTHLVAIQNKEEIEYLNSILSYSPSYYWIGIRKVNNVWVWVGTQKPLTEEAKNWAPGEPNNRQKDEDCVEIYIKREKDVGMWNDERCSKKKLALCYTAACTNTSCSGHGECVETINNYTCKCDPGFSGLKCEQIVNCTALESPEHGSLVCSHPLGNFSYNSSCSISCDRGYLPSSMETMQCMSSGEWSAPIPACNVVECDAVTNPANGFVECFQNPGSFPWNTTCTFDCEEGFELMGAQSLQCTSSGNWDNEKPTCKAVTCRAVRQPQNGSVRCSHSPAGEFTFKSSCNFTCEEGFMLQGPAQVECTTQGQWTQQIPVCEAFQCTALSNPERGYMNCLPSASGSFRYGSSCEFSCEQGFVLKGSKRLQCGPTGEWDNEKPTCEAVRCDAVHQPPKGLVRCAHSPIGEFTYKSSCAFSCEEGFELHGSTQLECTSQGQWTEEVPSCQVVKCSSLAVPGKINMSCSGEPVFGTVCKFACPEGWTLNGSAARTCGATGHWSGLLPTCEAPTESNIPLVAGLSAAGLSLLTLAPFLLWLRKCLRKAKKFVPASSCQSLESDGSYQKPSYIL
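Test system: HUVEC; input: 3,000 HUVEC/well; measured by: immunofluorescence imaging; read-out: % PE-positive cells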
Xi reactivation = X-chromosome reactivation activator | activation, % at 7.58 µM | AID 743238 | XiGFP mouse fibroblasts, % GFP-positive cells imaging, 3 d; cells co-treated with 5-aza-dC sensitizer; scaled so ellipticine positive control = 100% | 360,000 compounds, 0.055% hits;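 active means mean normalized replicate activation at least 10% and every replicate at or above 10%; inconclusive means only one of the two criteria met; inactive means mean below 10% and not all replicates reach 10%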
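System: 68-5-11 XiGFP fibroblast line; Timing: 3 days compound exposure; Compound dosing: one concentration, pinned; Benchmarks: positive control ellipticine, 6 µM final; Buffer or medium: DMEM containing 5-aza-dC.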
C2C12 statin = suppression of simvastatin myotoxicity. C2C12 myotubes + simvastatin, ATP luminescence, 48 h; scaled: DMSO 0, geranylgeraniol control 100. AID 602340. 330,000 compounds, 0.78% hits. rescue of ATP level, % at 7.49 µM;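 active means mean ATP rescue above about 67%, or every replicate alone reaching that limit, limit read from the data, passing the limit was not always enough; inconclusive means no clear call, values can overlap the other calls; inactive means mean under the limit and some replicate under it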;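 further: myotubes were challenged with 10 µM simvastatin during compound exposure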
Numbers stand for hits; 0 = inactive; ? = inconclusive; - = no result shown; ! = not confirmed by another sample.

SMILES | FGF22 binding | PglD DTNB | DENV2 CPE | E-selectin induc | Xi reactivation | C2C12 statin
C[C@H](CO)N1C[C@H](C)[C@@H](CN(C)S(=O)(=O)c2ccc(Cl)cc2)Oc2c(NC(=O)c3nc4ccccc4s3)cccc2C1=O | 0 | 0 | 24.7 | 0 | 0 | 0
CNC[C@@H]1Oc2ncc(-c3cccc(F)c3)cc2C(=O)N([C@@H](C)CO)C[C@@H]1C | 0 | 0 | 24.6 | 0 | 0 | 0
C[C@H]1CN([C@@H](C)CO)C(=O)Cc2cc(NC(=O)Cc3ccccc3)ccc2O[C@@H]1CN(C)Cc1ccncc1 | 0 | 0 | 23.0 | 0 | 0 | 0
CCOC(=O)C1=C[C@@H](CC)N(S(=O)(=O)c2ccc([N+](=O)[O-])cc2)[C@H]1c1ccccc1 | 0 | 0 | 42 | 0 | 0 | 0
CC1CCCC(C)N1C(=O)COC(=O)c1ccc(Br)c(S(=O)(=O)N2CCOCC2)c1 (stereo not given) | 0 | 0 | 0 | 0 | 0 | 0
CO[C@@H]1CN(C)C(=O)c2ccc(NS(C)(=O)=O)cc2OC[C@H](C)N(Cc2cccnc2)C[C@H]1C | 0 | - | 0 | 0 | 0 | -
CN(C)CC(=O)N1[C@@H]2c3ccc(C4=CCCC4)c(=O)n3C[C@H]1[C@H](CO)[C@H]2C(=O)NCC1CCCCC1 | 0 | 0 | 0 | 0 | 0 | 0
COC(=O)C1=C(C)N(Cc2ccccc2C(F)(F)F)C(=NCc2ccccc2)NC1CCc1ccccc1 (stereo not given) | 0 | - | 90.7 | 0 | 0 | -
O=C(NP(=O)(N1CCCC1)N1CCCC1)C1=C(N2CCOCC2)/C(=C/c2cccc([N+](=O)[O-])c2)CC1 | 44.4 | - | 0 | - | 0 | -
Cc1ccc2nc3n(c(=O)c2c1)-c1ccc(Cl)cc1C(=O)NC3CC(C)C (stereo not given) | 0 | - | 77 | 0 | 0 | -
CCNC(=O)Cn1c(=O)c2c(ncn2Cc2ccccc2)n(Cc2ccccc2)c1=O | 0 | 0 | - | - | - | 0
CC(C)C[C@@H]1CC2=C(C(=O)OC(C)(C)O2)[C@H](CCc2ccccc2)O1 | 0 | - | 29 | 0 | 0 | -
C[C@H](CO)N1C[C@H](C)[C@@H](CN(C)C(=O)Nc2ccc(C(F)(F)F)cc2)Oc2c(NC(=O)C3CCCCC3)cccc2C1=O | 0 | 0 | 22! | 0 | 0 | 0
Cc1csc(-c2nc3ccccc3n2C(C(=O)NC(C)(C)C)c2ccccc2)c1 (stereo not given) | 0 | - | 22.0 | 0 | 0 | -
C[C@H]1CN([C@@H](C)CO)C(=O)c2cc(NC(=O)Cn3cnnn3)ccc2O[C@@H]1CN(C)Cc1ccc(C(=O)Nc2ccccc2N)cc1 | 0 | 0 | 0 | 0 | 0 | 0
C/C=C/c1ccc2c(c1)O[C@@H](CN(C)Cc1ccc(C(=O)O)cc1)[C@H](C)CN([C@H](C)CO)S2(=O)=O | 0 | 0 | 0 | 0 | 0 | 0
C[C@H]1CN([C@@H](C)CO)C(=O)c2cccc(NC(=O)Nc3ccccc3)c2O[C@H]1CN(C)C(=O)Nc1ccccc1 | - | - | - | 0 | 0 | 0
C[C@@H]1CN([C@H](C)CO)S(=O)(=O)c2ccc(C#CCN(C)C)cc2O[C@H]1CN(C)Cc1ccc(F)cc1 | 0 | 0 | 0 | 0 | 0 | 0
CCOc1cc2[nH]c(=S)n(CCOC)c(=O)c2cc1OCC | - | 0 | - | - | - | 110.7
C[C@@H]1CN([C@H](C)CO)S(=O)(=O)c2ccc(C#Cc3ccncc3)cc2O[C@H]1CN(C)S(=O)(=O)c1ccccc1 | 0 | 0 | 0 | - | - | 0
CC(C)C(=O)Nc1ccc2c(c1)C(=O)N(C)[C@@H]1CC[C@H](CC(=O)Nc3ccccc3)O[C@H]1CO2 | 0 | 0 | 0 | 0 | 0 | 0
CCCCn1nc(NC(=O)CCC)c2cc3cc(OC)ccc3nc21 | 0 | 0 | 0 | - | 0 | 0
O=S(=O)(NC[C@@H]1CC[C@@H]2[C@@H](CN2Cc2cccc(-c3ccccn3)c2)O1)c1ccccc1 | - | - | 0 | - | - | -
Cc1ccccc1-c1nnc(SCC(=O)NC2CCCCC2)o1 | - | - | - | - | - | 78
CCC(=O)N(CC(C)C)C[C@@H]1[C@@H](c2ccccc2)[C@@H](CO)N1S(C)(=O)=O | - | - | 29 | 0 | 0 | -
SMILES | FGF22 binding | PglD DTNB | DENV2 CPE | E-selectin induc | Xi reactivation | C2C12 statin
CC(=O)N1[C@H](C(=O)N2CCCCC2)[C@@H](CO)[C@@H]2Cn3c(ccc(-c4ccccc4)c3=O)[C@@H]21 | 0 | 0 | 20 | 0 | 0 | 0
O=C(C1CC1)N1CC[C@@H]2[C@H](CO)Nc3ccc(C#Cc4ccc(F)cc4)cc3[C@@H]21 | 0 | 0 | 0 | 34 | 0 | 0
CN=C(NC(=O)Nc1c(C)cccc1C)NC(=O)Nc1c(C)cccc1C | 44 | 0 | 0 | - | 0 | 0
C[C@@H]1CN([C@@H](C)CO)C(=O)c2cc(NC(=O)CCC(F)(F)F)ccc2O[C@@H](C)CCCCO[C@H]1CN(C)C(=O)Nc1cccc2ccccc12 | 0 | 0 | 26 | 0 | 0 | -
O=C(CSc1nnc2n1CCCCC2)NCc1ccccc1 | 43 | 0 | 0 | 0 | 0 | 0
Cc1cc(C)cc(C(=O)N[C@@H](C)C(=O)N2CCC3(CC2)NCCc2[nH]cnc23)c1 | 43.4 | 0 | 0 | - | 0 | 0
COc1ccc2c3c([nH]c2c1)[C@@H](CO)N(C(=O)NC(C)C)CC31CN(C(=O)NC(C)C)C1 | 0 | - | 47 | 0 | 0 | -
COc1ccc(NC(=O)N(C)C[C@H]2Oc3ccc(NS(C)(=O)=O)cc3C(=O)N([C@@H](C)CO)C[C@@H]2C)cc1 | 0 | 0 | 0 | 0 | 0 | 0
O=C(CCCN1C(=O)/C(=C/c2cccs2)SC1=S)Nc1cccnc1 | 44 | - | 0 | 0 | 0 | -
CN1C(=O)c2cc(NC(=O)Nc3ccccc3)ccc2OC[C@H]2O[C@@H](CC(=O)O)CC[C@H]21 | - | 0 | - | 0 | 0 | 0
CCC(=O)N1C[C@@H](O)COC[C@H]2O[C@@H](CC(=O)NC)CC[C@@H]21 | 0 | 0 | 0 | - | 0 | 0
Cc1noc(C)c1NC(=O)N(C)C[C@@H]1OCCCC[C@H](C)Oc2ccc(NS(=O)(=O)c3ccc(Cl)cc3)cc2C(=O)N([C@H](C)CO)C[C@@H]1C | - | 0 | 32 | - | 0 | -
CN(C)c1cccc(C(=O)Nc2cc(C(F)(F)F)ccc2-n2cnc3ccccc32)c1 | 0 | - | 25 | - | 0 | -
CN(C)CC(=O)N[C@H]1CC[C@H](CCNC(=O)C2CC2)O[C@H]1CO | - | - | 0 | 0 | 0 | -
c1ccc(CSc2ccc(-c3cccs3)nn2)nc1 | 43.7 | - | 0 | - | 0 | -
COc1ccccc1NC(=O)N1CCCCN2[C@H](CO)[C@@H](c3ccc(C#CC4CCCC4)cc3)[C@@H]2C1 | 0 | 0 | 36.1 | 0 | 0 | 0
CCOc1ccc(/C=N/n2nnnc2N)cc1OCC | 0 | 0 | 27.5 | 0 | 0 | 0
C[C@@H]1CN([C@H](C)CO)C(=O)c2cc(NC(=O)CCC(F)(F)F)ccc2O[C@@H](C)CCCCO[C@@H]1CN(C)Cc1ccccc1 | 0 | 0 | 0 | 0 | 0 | 0
COc1ccc(/C=N\NC(=O)c2ccc(-c3ccccc3)cc2)cc1COC(C)=O | 0 | 0 | 55.6 | - | 0 | -
COc1ccc([Si](C)(C)[C@H]2[C@H](CCO)O[C@@]3(C(=O)N(Cc4ccc(NC(C)=O)cc4)c4ccccc43)[C@@H]2C)cc1 | 0 | 0 | 0 | - | - | -
CO[C@@H]1CN(C)C(=O)c2cc(NS(C)(=O)=O)ccc2OC[C@@H](C)N(CC2CCCCC2)C[C@H]1C | 0 | 0 | ? | 0 | 0 | 0
Cc1ccc(NC(=O)c2ccccc2Cl)cc1-n1cnnn1 | 43.6 | - | 0 | - | 0 | -
COc1ccc(CN(C)C[C@H]2OCCCC[C@@H](C)Oc3ccc(NS(=O)(=O)c4ccc(Cl)cc4)cc3C(=O)N([C@@H](C)CO)C[C@@H]2C)cc1 | 0 | 0 | ? | - | 0 | -
O=C(Cc1ccc(Br)cc1)OCC(=O)N1CCCCCC1 | 43 | - | 0 | 0 | 0 | -
CCOC(=O)C1=C[C@@H](CC)N(S(=O)(=O)c2ccc(C)cc2)[C@H]1c1cccc(Cl)c1 | 0 | 0 | 0 | 0 | 0 | 0
